From paper PMC9290503 (British Journal of Clinical Pharmacology, 2021)

Columns and labels:
Format in all cases: in vivo, human
[1] = Study 1003 SRD cohort plasma pharmacokinetics; conditions: fasted
Outline: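 Healthy women received a single oral 120 mg dose, then 160 mg after a washout of at least 14 days (placebo-controlled). Plasma was sampled pre-dose and at 0.25–72 h. Free base was measured by validated UPLC–MS/MS after protein precipitation (calibration 0.5–1000 ng mL−1). Noncompartmental parameters used actual sampling times, with values below LLOQ set to zero.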

[2] = Safety and tolerability, Study 1003
Outline: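 Healthy women received placebo or test compound once daily for 10 days (20–160 mg, double-blind), including one 20 mg cohort of four Japanese women. Monitored AEs, physical and neurological exams, vital signs, flagged clinical labs, pregnancy and 12-lead ECG. TEAEs counted from first dose to 30 days after the last dose. Follow-up to day 70 (±2).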

[3] = Study 1003 MRD cohorts urine pharmacokinetics; conditions: for Aet, mean (CV%) / CLR, mean (CV%) / fe,t, mean (CV%): urine, non‐Japanese
Outline: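 Urine was collected pre-dose and over 0–6, 6–12 and 12–24 h on Days 1 and 10 of once-daily oral dosing. Free base was measured by validated UPLC–MS/MS after protein precipitation (calibration 1–2000 ng mL−1; LLOQ 1 ng mL−1). Noncompartmental analysis used nominal intervals; values below LLOQ were treated as zero.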

[4] = Study 1001 single-dose urine pharmacokinetics; conditions: for Aet, mean (CV%) / CLR, mean (CV%) / fe,t, mean (CV%): urine, Study 1001
[5] = Study 1003 CSF pharmacokinetics at steady state; conditions: 60 mg q.d.
[6] = 20 mg q.d. 10 days, Japanese (n = 3)
[7] = 20 mg q.d. 10 days, non‐Japanese (n = 6)
[8] = 60 mg q.d. 10 days, non‐Japanese (n = 6)
[9] = 160 mg q.d. 10 days, non‐Japanese (n = 3)
[10] = MRD, TAK‐418 all participants (n = 18)
[11] = after multiple dosing (20–160 mg)

Structure (SMILES): Cl.O=C(NC1CCOCC1)c1csc([C@@H]2C[C@H]2NCC2CC2)c1 [TAK‐418]
- AUC0–24, mean (CV%) ([1]; single oral dose 120 mg): 3737.2 (19.9) h*ng mL^−1
- AUC0–∞, mean (CV%) ([1]; single oral dose 120 mg): 3828.3 (20.6) h*ng mL^−1
- C max, mean (CV%) ([1]; single oral dose 120 mg): 727.8 (20.0) ng mL^−1
- t max, median (range) ([1]; single oral dose 120 mg): 1.50 (1.00–1.50) h
- t ½z, mean (CV%) ([1]; single oral dose 120 mg): 5.188 (9.9) h
- AUC0–24, mean (CV%) ([1]; single oral dose 160 mg): 4350.0 (31.0) h*ng mL^−1
- AUC0–∞, mean (CV%) ([1]; single oral dose 160 mg): 4466.8 (31.7) h*ng mL^−1
- C max, mean (CV%) ([1]; single oral dose 160 mg): 796.3 (36.2) ng mL^−1
- t max, median (range) ([1]; single oral dose 160 mg): 1.25 (1.00–2.00) h
- t ½z, mean (CV%) ([1]; single oral dose 160 mg): 4.847 (14.1) h
- Participants with any TEAE [2, 6]: 1 (33.3) Number (%) of participants
- TEAE Arthropod bite [2, 6]: 0 Number (%) of participants
- TEAE Constipation [2, 6]: 0 Number (%) of participants
- TEAE Decreased appetite [2, 6]: 0 Number (%) of participants
- TEAE Diarrhoea [2, 6]: 0 Number (%) of participants
- TEAE Dizziness [2, 6]: 0 Number (%) of participants
- TEAE Dry mouth [2, 6]: 0 Number (%) of participants
- TEAE Headache [2, 6]: 0 Number (%) of participants
- TEAE Myalgia [2, 6]: 0 Number (%) of participants
- TEAE Nausea [2, 6]: 0 Number (%) of participants
- TEAE Somnolence [2, 6]: 0 Number (%) of participants
- TEAE Vomiting [2, 6]: 0 Number (%) of participants
- Participants with any TEAE [2, 7]: 5 (83.3) Number (%) of participants
- TEAE Arthropod bite [2, 7]: 1 (16.7) Number (%) of participants
- TEAE Constipation [2, 7]: 0 Number (%) of participants
- TEAE Decreased appetite [2, 7]: 2 (33.3) Number (%) of participants
- TEAE Diarrhoea [2, 7]: 0 Number (%) of participants
- TEAE Dizziness [2, 7]: 1 (16.7) Number (%) of participants
- TEAE Dry mouth [2, 7]: 0 Number (%) of participants
- TEAE Headache [2, 7]: 4 (66.7) Number (%) of participants
- TEAE Myalgia [2, 7]: 0 Number (%) of participants
- TEAE Nausea [2, 7]: 0 Number (%) of participants
- TEAE Somnolence [2, 7]: 2 (33.3) Number (%) of participants
- TEAE Vomiting [2, 7]: 0 Number (%) of participants
- Participants with any TEAE [2, 8]: 6 (100.0) Number (%) of participants
- TEAE Arthropod bite [2, 8]: 1 (16.7) Number (%) of participants
- TEAE Decreased appetite [2, 8]: 1 (16.7) Number (%) of participants
- TEAE Diarrhoea [2, 8]: 1 (16.7) Number (%) of participants
- TEAE Dizziness [2, 8]: 1 (16.7) Number (%) of participants
- TEAE Dry mouth [2, 8]: 1 (16.7) Number (%) of participants
- TEAE Headache [2, 8]: 5 (83.3) Number (%) of participants
- TEAE Myalgia [2, 8]: 2 (33.3) Number (%) of participants
- TEAE Nausea [2, 8]: 4 (66.7) Number (%) of participants
- TEAE Somnolence [2, 8]: 1 (16.7) Number (%) of participants
- TEAE Vomiting [2, 8]: 3 (50.0) Number (%) of participants
- Participants with any TEAE [2, 9]: 3 (100.0) Number (%) of participants
- TEAE Arthropod bite [2, 9]: 0 Number (%) of participants
- TEAE Constipation [2, 9]: 0 Number (%) of participants
- TEAE Decreased appetite [2, 9]: 0 Number (%) of participants
- TEAE Diarrhoea [2, 9]: 2 (66.7) Number (%) of participants
- TEAE Dizziness [2, 9]: 0 Number (%) of participants
- TEAE Dry mouth [2, 9]: 2 (66.7) Number (%) of participants
- TEAE Headache [2, 9]: 0 Number (%) of participants
- TEAE Myalgia [2, 9]: 0 Number (%) of participants
- TEAE Nausea [2, 9]: 0 Number (%) of participants
- TEAE Somnolence [2, 9]: 0 Number (%) of participants
- TEAE Vomiting [2, 9]: 0 Number (%) of participants
- laboratory test parameters ([2]; MRD cohorts): No notably abnormal laboratory test parameters
- participants experiencing TEAEs ([2]; MRD cohorts (20, 60 or 160 mg q.d.), 15 participants): 83%
- treatment‐related headache ([2]; MRD cohorts, five individuals): 28%
- participants with moderate TEAEs ([2]; MRD cohorts, five participants): 28%
- decreased appetite ([2]; MRD cohorts, n = 3): 17%
- diarrhoea ([2]; MRD cohorts, n = 3): 17%
- dry mouth ([2]; MRD cohorts, n = 3): 17%
- somnolence ([2]; MRD cohorts, n = 3): 17%
- vomiting ([2]; MRD cohorts, n = 3): 17%
- nausea ([2]; MRD cohorts, n = 4): 22%
- headache ([2]; MRD cohorts, n = 9): 50%
- participants with mild TEAEs ([2]; MRD cohorts, nine participants): 50%
- participants with severe TEAEs ([2]; MRD cohorts, one participant (headache, 60 mg)): 6%
- treatment‐related dry mouth ([2]; MRD cohorts, three individuals): 17%
- participants with treatment‐related TEAEs ([2]; MRD cohorts, twelve participants, all mild): 67%
- Participants with any TEAE [2, 10]: 15 (83.3) Number (%) of participants
- TEAE Arthropod bite [2, 10]: 2 (11.1) Number (%) of participants
- TEAE Constipation [2, 10]: 2 (11.1) Number (%) of participants
- TEAE Decreased appetite [2, 10]: 3 (16.7) Number (%) of participants
- TEAE Diarrhoea [2, 10]: 3 (16.7) Number (%) of participants
- TEAE Dizziness [2, 10]: 2 (11.1) Number (%) of participants
- TEAE Dry mouth [2, 10]: 3 (16.7) Number (%) of participants
- TEAE Headache [2, 10]: 9 (50.0) Number (%) of participants
- TEAE Myalgia [2, 10]: 2 (11.1) Number (%) of participants
- TEAE Nausea [2, 10]: 4 (22.2) Number (%) of participants
- TEAE Somnolence [2, 10]: 3 (16.7) Number (%) of participants
- TEAE Vomiting [2, 10]: 3 (16.7) Number (%) of participants
- treatment‐related TEAEs ([2]; SRD 120/160 mg cohort): Two participants had TEAEs considered to be related to treatment, which were mild in intensity
- dizziness ([2]; SRD 120/160 mg cohort, n = 2): 25%
- headache ([2]; SRD 120/160 mg cohort, n = 2): 25%
- participants with moderate TEAEs ([2]; SRD 120/160 mg cohort, one person): 13%
- participants with mild TEAEs ([2]; SRD 120/160 mg cohort, three women): 38%
- gamma glutamyl transferase level reached ([2]; SRD cohort, 160 mg, Day 30, one participant (13%), more than three times the upper limit of normal): 315 U/L
- SAEs, suicidal ideation/behaviour, deaths ([2]; Study 1003): no SAEs, suicidal ideation/behaviour or deaths were reported
- thrombocytopenia AEs ([2]; current study): no thrombocytopenia AEs were observed
- tolerability ([2]; daily dosing up to 160 mg): well tolerated
- Japanese participants experiencing TEAEs ([2]; with TAK‐418 20 mg): 33.3%
- non‐Japanese participants experiencing TEAEs ([2]; with TAK‐418 20 mg): 83%
- renal clearance [3, 11]: 5.12 to 7.81 L/h
- renal excretion [3, 11]: 15.45–20.06%
- Aet, mean (CV%) ([3]; 20 mg q.d., Day 1): 2.858 (25.1) mg
- CLR, mean (CV%) ([3]; 20 mg q.d., Day 1): 5.813 (16.4) L h^−1
- fe,t, mean (CV%) ([3]; 20 mg q.d., Day 1): 14.283 (25.1) %
- Aet, mean (CV%) ([3]; 20 mg q.d., Day 10): 3.090 (28.4) mg
- CLR, mean (CV%) ([3]; 20 mg q.d., Day 10): 5.120 (38.2) L h^−1
- fe,t, mean (CV%) ([3]; 20 mg q.d., Day 10): 15.453 (28.4) %
- Aet, mean (CV%) ([3]; 60 mg q.d., Day 1): 11.423 (28.4) mg
- CLR, mean (CV%) ([3]; 60 mg q.d., Day 1): 8.365 (41.5) L h^−1
- fe,t, mean (CV%) ([3]; 60 mg q.d., Day 1): 19.050 (28.4) %
- Aet, mean (CV%) ([3]; 60 mg q.d., Day 10): 11.087 (31.1) mg
- CLR, mean (CV%) ([3]; 60 mg q.d., Day 10): 6.740 (25.1) L h^−1
- fe,t, mean (CV%) ([3]; 60 mg q.d., Day 10): 18.475 (31.1) %
- Aet, mean (CV%) ([3]; 160 mg q.d., Day 1): 28.500 (11.0) mg
- CLR, mean (CV%) ([3]; 160 mg q.d., Day 1): 7.583 (4.9) L h^−1
- fe,t, mean (CV%) ([3]; 160 mg q.d., Day 1): 17.800 (11.0) %
- Aet, mean (CV%) ([3]; 160 mg q.d., Day 10): 32.067 (37.3) mg
- CLR, mean (CV%) ([3]; 160 mg q.d., Day 10): 7.807 (32.7) L h^−1
- fe,t, mean (CV%) ([3]; 160 mg q.d., Day 10): 20.060 (37.2) %
- renal clearance ([4]; 20–160 mg dose range, single dose (Tables 3 and 4)): 5.81 to 8.68 L/h
- recovered unchanged from urine ([4]; after 20–160 mg dosing, single dose (Tables 3 and 4)): 13.3–19.5%
- Aet, mean (CV%) ([4]; single oral dose 30 mg, fasted): 5.708 (13.0) mg
- CLR, mean (CV%) ([4]; single oral dose 30 mg, fasted): 8.683 (16.3) L h^−1
- fe,t, mean (CV%) ([4]; single oral dose 30 mg, fasted): 19.022 (13.0) %
- Aet, mean (CV%) ([4]; single oral dose 40 mg): 5.333 (18.8) mg
- CLR, mean (CV%) ([4]; single oral dose 40 mg): 8.173 (38.1) L h^−1
- fe,t, mean (CV%) ([4]; single oral dose 40 mg): 13.335 (18.8) %
- Aet, mean (CV%) ([4]; single oral dose 60 mg): 11.677 (35.2) mg
- CLR, mean (CV%) ([4]; single oral dose 60 mg): 7.242 (13.4) L h^−1
- fe,t, mean (CV%) ([4]; single oral dose 60 mg): 19.472 (35.2) %
- recovered unchanged from urine ([4]; within 24 hours): Approximately 20%
- mean C max in CSF ([5]; Day 10, CV% 24.7): 85.20 ng mL^ −1
- mean AUC0–24 in CSF ([5]; Day 10, CV% 26.5): 611.0 ng·h/mL
